From article PMC5766324 (Pain, 2015)
Where a SMILES comes first, the peptide text is derived from it. The star is where a group is joined. Myristoyl = CCCCCCCCCCCCCC(=O)*

Key:
[1] = cited from earlier work
[2] = tested on: Ca2+ currents in sensory neurons; details: cited from earlier work
[3] = i.c.v. dosing; previous studies; cited from earlier work
[4] = tested on: small-diameter DRG neurons; assay: Current clamp, excitability of small-diameter DRG neurons; type: cell-based, rat; details: step of depolarizing current; n = 4 to 6 cells; P < 0.001
Outline: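 Whole-cell current clamp of acutely dissociated small-diameter DRG neurons at ~23°C. Pipette solution (mM): 140 KCl, 10 NaCl, 1 MgCl2, 1 EGTA, 10 HEPES pH 7.2, 1 ATP-Mg. Cells were held at resting potential (−40 to −62 mV). A 1-s depolarizing current step was set to evoke 6–10 APs under control, and APs were counted before and after adding peptide to the bath. Signals were filtered at 5 kHz and […].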

[5] = Paw incision model of postoperative pain; type: in vivo, rat
Outline: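 Male Sprague-Dawley rats received a plantar incision of the left hind paw under isoflurane. After 24 h of recovery, peptide or vehicle was given spinally. Thermal withdrawal latency (lift or lick; 30-s cutoff) and tactile withdrawal thresholds were measured every 15 min for the first hour, then every 30 min for 4 h.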

[6] = target: CRMP2 (Homo sapiens, UniProt Q16555); assay: CRMP2 oligomerization, glutaraldehyde cross-linking and silver-stained SDS-PAGE; type: biochemical; details: 20 μM peptide, 1 mM glutaraldehyde; n = 3
Outline: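 Bacterially expressed recombinant CRMP2, purified by affinity, anion-exchange and size-exclusion chromatography. About 4.6 μM CRMP2 was preincubated in 100 mM HEPES pH 7.3, 50 mM NaCl, with or without 20 μM peptide, for 15 min at room temperature. Glutaraldehyde (0.1, 1 or 10 mM) was added for 30 min. The reaction was stopped with loading dye and heat, and oligomers were resolved by SDS-PAGE with silver staining.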

[7] = tested on: CRMP2 phosphorylation; assay: Western blot of phospho-CRMP2 in peptide-treated DRG; type: cell-based, rat; details: 20 μM peptide, 2 hours, n = 3–6 wells
[8] = tested on: Na+ currents, catecholamine A differentiated cell line; details: chronic application, 20 μM overnight; n = 5 to 8 cells
[9] = tested on: CaV2.2; assay: Immunocytochemistry, confocal colocalization of CaV2.2 and CRMP2 in DRG; type: cell-based, rat; details: 20 μM peptide
Outline: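 DRG cultures were grown on poly-D-lysine coverslips in DMEM/F12 with 10% FBS, 5-FDU and uridine at 37°C, 5% CO2. Cells were exposed to vehicle or 20 μM peptide for 5 min, 20 min, 2 h or 48 h, then fixed (4% paraformaldehyde/4% sucrose, 20 min), permeabilized (0.1% Triton X-100) and blocked (3% BSA). Anti-CaV2.2 and anti-CRMP2 were applied overnight at 4°C. Confocal images were background-subtracted, and Pearson and Manders coefficients were computed from raw data.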

[10] = tested on: Ca2+ currents in sensory neurons; assay: Whole-cell voltage clamp, Ca2+ currents in sensory neurons; type: cell-based, rat
[11] = Carrageenan-induced thermal hypersensitivity; type: in vivo, rat; details: 20 μg/5 μL i.t., 3 hours after carrageenan; tat-CBD3 at 90, 120, 210, 240, 300 minutes; myr-tat-CBD3 at 15, 60, 90, 120, 180 minutes; n = 5–6
[12] = Rotarod performance test; type: in vivo, rat; details: 20 μg/5 μL i.t.; cutoff 180 seconds; n = 5 to 6
[13] = target: N-type voltage-gated calcium channel (CaV2.2) (rat (endogenous in spinal cord)) (UniProt Q02294); assay: pull-down
N-type voltage-gated calcium channel (CaV2.2) (rat (endogenous in spinal cord)), sequence (Q02294 whole entry): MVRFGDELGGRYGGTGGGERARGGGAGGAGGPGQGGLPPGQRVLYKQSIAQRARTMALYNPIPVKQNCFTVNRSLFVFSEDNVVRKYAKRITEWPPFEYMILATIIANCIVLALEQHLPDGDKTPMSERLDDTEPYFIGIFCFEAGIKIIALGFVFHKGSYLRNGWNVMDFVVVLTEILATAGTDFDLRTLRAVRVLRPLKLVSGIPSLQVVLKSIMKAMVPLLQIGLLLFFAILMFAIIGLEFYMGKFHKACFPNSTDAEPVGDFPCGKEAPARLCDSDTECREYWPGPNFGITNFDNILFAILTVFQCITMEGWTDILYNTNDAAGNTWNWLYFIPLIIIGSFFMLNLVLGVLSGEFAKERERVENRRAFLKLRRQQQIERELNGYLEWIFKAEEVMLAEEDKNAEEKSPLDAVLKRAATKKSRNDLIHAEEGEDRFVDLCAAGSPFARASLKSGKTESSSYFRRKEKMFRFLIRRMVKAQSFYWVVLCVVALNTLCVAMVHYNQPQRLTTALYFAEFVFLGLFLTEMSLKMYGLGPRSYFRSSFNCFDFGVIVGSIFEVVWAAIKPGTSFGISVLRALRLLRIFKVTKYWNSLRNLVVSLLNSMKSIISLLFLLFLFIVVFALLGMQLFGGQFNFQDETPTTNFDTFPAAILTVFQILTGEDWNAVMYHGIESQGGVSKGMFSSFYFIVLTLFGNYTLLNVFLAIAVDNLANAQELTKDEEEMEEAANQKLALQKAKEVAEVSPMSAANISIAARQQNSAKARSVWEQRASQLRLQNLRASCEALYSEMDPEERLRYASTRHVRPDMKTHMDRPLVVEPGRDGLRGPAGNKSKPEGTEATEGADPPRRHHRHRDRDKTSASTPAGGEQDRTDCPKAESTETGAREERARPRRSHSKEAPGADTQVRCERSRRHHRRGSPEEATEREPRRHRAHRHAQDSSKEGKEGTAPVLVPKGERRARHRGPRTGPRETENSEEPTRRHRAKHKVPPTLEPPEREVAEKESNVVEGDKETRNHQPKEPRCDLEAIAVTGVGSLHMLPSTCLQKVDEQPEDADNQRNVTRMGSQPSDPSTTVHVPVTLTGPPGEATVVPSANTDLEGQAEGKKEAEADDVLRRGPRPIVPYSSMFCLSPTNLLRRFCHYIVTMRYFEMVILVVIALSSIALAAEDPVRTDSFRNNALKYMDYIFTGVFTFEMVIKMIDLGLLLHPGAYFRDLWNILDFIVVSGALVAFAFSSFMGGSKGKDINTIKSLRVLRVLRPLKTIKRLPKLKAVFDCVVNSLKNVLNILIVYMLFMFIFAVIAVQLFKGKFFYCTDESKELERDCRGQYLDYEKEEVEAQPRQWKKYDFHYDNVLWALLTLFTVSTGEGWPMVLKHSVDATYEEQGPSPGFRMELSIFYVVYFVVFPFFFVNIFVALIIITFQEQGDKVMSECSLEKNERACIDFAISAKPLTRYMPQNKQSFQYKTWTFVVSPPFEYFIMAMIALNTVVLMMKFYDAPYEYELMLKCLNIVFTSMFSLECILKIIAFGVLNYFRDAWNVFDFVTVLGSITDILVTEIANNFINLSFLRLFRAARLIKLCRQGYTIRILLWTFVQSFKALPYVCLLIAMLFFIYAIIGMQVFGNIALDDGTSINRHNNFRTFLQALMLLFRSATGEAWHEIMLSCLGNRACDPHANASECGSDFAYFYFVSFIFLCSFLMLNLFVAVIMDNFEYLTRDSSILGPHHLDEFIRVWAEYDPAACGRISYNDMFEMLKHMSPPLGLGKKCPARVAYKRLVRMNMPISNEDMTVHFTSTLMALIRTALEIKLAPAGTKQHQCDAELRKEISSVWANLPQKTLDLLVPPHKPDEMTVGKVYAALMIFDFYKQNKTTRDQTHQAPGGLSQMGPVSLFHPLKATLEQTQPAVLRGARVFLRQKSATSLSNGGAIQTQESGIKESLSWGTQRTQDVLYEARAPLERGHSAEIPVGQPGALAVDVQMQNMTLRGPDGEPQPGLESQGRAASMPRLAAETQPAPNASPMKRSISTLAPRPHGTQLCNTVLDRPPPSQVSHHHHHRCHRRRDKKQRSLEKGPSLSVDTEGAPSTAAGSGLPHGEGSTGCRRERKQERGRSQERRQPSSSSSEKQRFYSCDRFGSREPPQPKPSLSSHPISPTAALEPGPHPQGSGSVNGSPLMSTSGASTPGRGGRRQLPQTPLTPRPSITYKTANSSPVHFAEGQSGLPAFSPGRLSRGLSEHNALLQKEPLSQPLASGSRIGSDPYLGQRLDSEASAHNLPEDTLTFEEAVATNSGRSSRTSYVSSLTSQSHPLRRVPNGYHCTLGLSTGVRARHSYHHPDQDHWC

NCC1(CC(=O)O)CCCCC1 [gabapentin]
peak effect, reversal of hypersensitivity ([1]; intrathecal, von Frey on incised paw, 60 minutes after injection): ~ 19% | block of CaV2.2 currents after acute treatments [2]: ineffective in blocking currents

CN1CC[C@]23c4c5ccc(O)c4O[C@H]2[C@@H](O)C=C[C@H]3[C@H]1C5 [morphine]
conditioned place preference [3]: positive condition place preference

CCCCCCCCCCCCCC(=O)NCC(=O)N[C@@H](Cc1ccc(O)cc1)C(=O)NCC(=O)N[C@@H](CCCNC(=N)N)C(=O)N[C@@H](CCCCN)C(=O)N[C@@H](CCCCN)C(=O)N[C@@H](CCCNC(=N)N)C(=O)N[C@@H](CCCNC(=N)N)C(=O)N[C@@H](CCC(N)=O)C(=O)N[C@@H](CCCNC(=N)N)C(=O)N[C@@H](CCCNC(=N)N)C(=O)N[C@@H](CCCNC(=N)N)C(=O)N[C@@H](C)C(=O)N[C@@H](CCCNC(=N)N)C(=O)N[C@@H](CO)C(=O)N[C@@H](CCCNC(=N)N)C(=O)N[C@@H](CC(C)C)C(=O)N[C@@H](C)C(=O)N[C@@H](CCC(=O)O)C(=O)N[C@@H](CC(C)C)C(=O)N[C@@H](CCCNC(=N)N)C(=O)NCC(=O)N[C@H](C(=O)N1CCC[C@H]1C(=O)N[C@@H](CCCNC(=N)N)C(=O)NCC(=O)N[C@@H](CC(C)C)C(=O)O)C(C)C [myr-tat-CBD3] (Myristoyl-GYGRKKRRQRRRARSRLAELRGVPRGL-OH; C-terminus assumed)
number of action potentials (APs) [4]: significantly decreased | time for which maintenance of thermal and tactile hypersensitivity was blocked ([5]; 20 μg/5 μL i.t., 24 hours after incision, n = 5): at least 4 hours | withdrawal threshold (tactile) ([5]; at 5 hours after i.t. injection, 20 μg/5 μL): ~ 11 g | duration of reversal of thermal hypersensitivity ([5]; spinal administration after surgery): ~ 4 hours | extent of CRMP2 dimer or tetramer [6]: does not alter | expression of phosphorylated CRMP2 at sites 522, 509/514, 555 [7]: no changes | effect on Na+ currents [8]: did not affect | Manders overlap coefficient (MOC), CaV2.2 with CRMP2 [9]: 0.65 | Pearson correlation coefficient (PCC), CaV2.2 with CRMP2 [9]: 0.60 | effect on Ca2+ currents, acute application ([10]; acute application (5–30 minutes), data not shown): unable to inhibit currents | inhibition of Ca2+ currents ([10]; chronic application (~24 hours), 20 μM overnight, n = 14 to 16 cells): ~ 40% | activation of Ca2+ currents ([10]; chronic application, 20 μM, Boltzmann fits): no changes | carrageenan-induced thermal hypersensitivity vs vehicle [11]: significantly attenuated

CC(C)C[C@H](NC(=O)CNC(=O)[C@H](CCCNC(=N)N)NC(=O)[C@@H]1CCCN1C(=O)[C@@H](NC(=O)CNC(=O)[C@H](CCCNC(=N)N)NC(=O)[C@H](CC(C)C)NC(=O)[C@H](CCC(=O)O)NC(=O)[C@H](C)NC(=O)[C@H](CC(C)C)NC(=O)[C@H](CCCNC(=N)N)NC(=O)[C@H](CO)NC(=O)[C@H](CCCNC(=N)N)NC(=O)[C@H](C)NC(=O)[C@H](CCCNC(=N)N)NC(=O)[C@H](CCCNC(=N)N)NC(=O)[C@H](CCCNC(=N)N)NC(=O)[C@H](CCC(N)=O)NC(=O)[C@H](CCCNC(=N)N)NC(=O)[C@H](CCCNC(=N)N)NC(=O)[C@H](CCCCN)NC(=O)[C@H](CCCCN)NC(=O)[C@H](CCCNC(=N)N)NC(=O)CNC(=O)[C@@H](N)Cc1ccc(O)cc1)C(C)C)C(=O)O [tat-CBD3] (H-YGRKKRRQRRRARSRLAELRGVPRGL-OH)
average time on rotarod over the course of 300 minutes [12]: 180 ± 0 s

myr-tat-CBD3 (peptide)
percent inhibition of CaV2.2-CRMP2 binding at 10 μM [13]: > 81%

ω-conotoxin MVIIA
duration of reduced thermal hypersensitivity and mechanical allodynia ([1]; in vivo): 2 to 4 h | time of maximal effect ([1]; in vivo): 2 h
